Experiments:
MCF7 [1] = assay: Antiproliferative activity against human MCF7 cells after 48 hrs by MTT assay; assay type: functional, cell-based; conditions: MCF7, 48 h
Outline: (§1)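 Cells were seeded into 96-well plates in complete medium and preincubated 24 h at 37 °C, 5% CO2. Compounds at preset concentrations were added to six wells, with colchicine and CA-4 run alongside as references, and exposed for 48 h. MTT (2.5 mg mL^-1 in PBS) was added for 4 h, followed by SDS/isobutyl alcohol/HCl extraction overnight at 37 °C. OD was read at 570 nm, with three replicate wells per concentration.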

HepG2 = assay: Antiproliferative activity against human HepG2 cells after 48 hrs by MTT assay; assay type: functional, cell-based; conditions: HepG2, 48 h; outline: as §1
A549 = assay: Antiproliferative activity against human A549 cells after 48 hrs by MTT assay; assay type: functional, cell-based; conditions: A549, 48 h; outline: as §1
[2] = Inhibition of bovine tubulin polymerization after 20 mins by spectrophotometry; parameters: species or system Bos taurus
Outline: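 Tubulin was preincubated in glutamate buffer at 30 °C and then cooled to 0 °C. GTP was added, samples were moved to 0 °C cuvettes and warmed to 30 °C, and assembly was followed turbidimetrically in a recording spectrophotometer. IC50 was taken as the concentration inhibiting the extent of assembly by 50% after 20 min.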

MCF7 [3] = assay: Induction of apoptosis in human MCF7 cells assessed as early apoptotic cells at 0.01 uM incubated for 24 hrs by Annexin-V-FITC/PI staining based flow cytometry (reference value: 7.4 %); assay type: functional
MCF7 [4] = assay: Induction of apoptosis in human MCF7 cells assessed as late apoptotic cells at 0.01 uM incubated for 24 hrs by Annexin-V-FITC/PI staining based flow cytometry (reference value: 3.17 %); assay type: functional
MCF7 [5] = assay: Induction of apoptosis in human MCF7 cells assessed as early apoptotic cells at 0.05 uM incubated for 24 hrs by Annexin-V-FITC/PI staining based flow cytometry (reference value: 7.4 %); assay type: functional
MCF7 [6] = assay: Induction of apoptosis in human MCF7 cells assessed as late apoptotic cells at 0.05 uM incubated for 24 hrs by Annexin-V-FITC/PI staining based flow cytometry (reference value: 3.17 %); assay type: functional
MCF7 [7] = assay: Induction of apoptosis in human MCF7 cells assessed as early apoptotic cells at 0.25 uM incubated for 24 hrs by Annexin-V-FITC/PI staining based flow cytometry (reference value: 7.4 %); assay type: functional
MCF7 [8] = assay: Induction of apoptosis in human MCF7 cells assessed as late apoptotic cells at 0.25 uM incubated for 24 hrs by Annexin-V-FITC/PI staining based flow cytometry (reference value: 3.17 %); assay type: functional
MCF7 [9] = assay: Induction of apoptosis in human MCF7 cells assessed as late apoptotic cells incubated for 24 hrs by Annexin-V-FITC/PI staining based flow cytometry; assay type: functional, cell-based

Row | SMILES | IC50 (MCF7 [1]) [nM] | IC50 (HepG2) [nM] | IC50 (A549) [nM] | IC50 [2] [µM] | Activity (MCF7 [3]) [%] | Activity (MCF7 [4]) [%] | Activity (MCF7 [5]) [%] | Activity (MCF7 [6]) [%] | Activity (MCF7 [7]) [%] | Activity (MCF7 [8]) [%] | Activity (MCF7 [9])
1 | O=[N+]([O-])c1cc(C(F)(F)F)cc([N+](=O)[O-])c1Oc1ccc(Cl)cc1/C=N\OCc1ccccc1Cl | 3950 | 1510 | 5030 | 9.05 |  |  |  |  |  |  | 
2 | O=[N+]([O-])c1cc(C(F)(F)F)cc([N+](=O)[O-])c1Oc1c(Br)cc(Br)cc1/C=N\OCc1ccccc1F | 880 | 1100 | 1560 | 4.53 |  |  |  |  |  |  | 
3 | O=[N+]([O-])c1cc(C(F)(F)F)cc([N+](=O)[O-])c1Oc1c(Br)cc(Br)cc1/C=N/OCc1ccc(Cl)cc1Cl | 2090 | 1050 | 6190 | 15.7 |  |  |  |  |  |  | 
4 | O=[N+]([O-])c1cc(C(F)(F)F)cc([N+](=O)[O-])c1Oc1ccccc1/C=N/OCc1ccc(Cl)cc1Cl | 940 | 1020 | 1610 | 4.08 |  |  |  |  |  |  | 
5 | O=[N+]([O-])c1cc(C(F)(F)F)cc([N+](=O)[O-])c1Oc1c(Br)cc(Br)cc1/C=N\OCc1ccccc1Cl | 2320 | 2450 | 4120 | 18.1 |  |  |  |  |  |  | 
6 | O=[N+]([O-])c1cc(C(F)(F)F)cc([N+](=O)[O-])c1Oc1ccc(Cl)cc1/C=N\OCc1ccccc1 | 1220 | 1790 | 3410 | 30.9 |  |  |  |  |  |  | 
7 | O=[N+]([O-])c1cc(C(F)(F)F)cc([N+](=O)[O-])c1Oc1ccc(Cl)cc1/C=N\OCc1ccccc1F | 1110 | 1020 | 2570 | 7.07 |  |  |  |  |  |  | 
8 | O=[N+]([O-])c1cc(C(F)(F)F)cc([N+](=O)[O-])c1Oc1ccccc1/C=N\OCc1ccccc1 | 1330 | 1330 | 1470 | 14 |  |  |  |  |  |  | 
9 | O=[N+]([O-])c1cc(C(F)(F)F)cc([N+](=O)[O-])c1Oc1c(Br)cc(Br)cc1/C=N\OCc1ccccc1 | 1830 | 1480 | 2150 | 18 |  |  |  |  |  |  | 
10 | O=[N+]([O-])c1cc(C(F)(F)F)cc([N+](=O)[O-])c1Oc1c(Cl)cc(Cl)cc1/C=N/OCc1ccccc1Cl | 1960 | 1120 | 2160 | 16.1 |  |  |  |  |  |  | 
11 | O=[N+]([O-])c1cc(C(F)(F)F)cc([N+](=O)[O-])c1Oc1ccc(Br)cc1/C=N\OCc1ccccc1F | 1120 | 890 | 1280 | 6.9 |  |  |  |  |  |  | 
12 | O=[N+]([O-])c1cc(C(F)(F)F)cc([N+](=O)[O-])c1Oc1ccccc1/C=N/OCc1ccccc1Cl | 1100 | 1170 | 1430 | 6.92 |  |  |  |  |  |  | 
13 | O=[N+]([O-])c1cc(C(F)(F)F)cc([N+](=O)[O-])c1Oc1ccc(Br)cc1/C=N\OCc1ccccc1 | 1150 | 1180 | 2240 | 15.4 |  |  |  |  |  |  | 
14 | O=[N+]([O-])c1cc(C(F)(F)F)cc([N+](=O)[O-])c1Oc1ccccc1/C=N\OCc1ccccc1F | 700 | 680 | 860 | 3.06 | 17.32 | 4.46 | 27.64 | 7.72 | 34.51 | 9.65 | Dose-dependent effect
15 | O=[N+]([O-])c1cc(C(F)(F)F)cc([N+](=O)[O-])c1Oc1c(Cl)cc(Cl)cc1/C=N/OCc1ccc(Cl)cc1Cl | 1030 | 940 | 1420 | 6.18 |  |  |  |  |  |  | 
16 | O=[N+]([O-])c1cc(C(F)(F)F)cc([N+](=O)[O-])c1Oc1ccc(Br)cc1/C=N/OCc1ccccc1Cl | 2840 | 1240 | 3430 | 13.2 |  |  |  |  |  |  | 
17 | COc1cc2c(c(OC)c1OC)-c1ccc(OC)c(=O)cc1[C@@H](NC(C)=O)CC2 [COLCHICINE] | 530 | 230 | 750 | 1.72 |  |  |  |  |  |  | 
18 | COc1ccc(/C=C\c2cc(OC)c(OC)c(OC)c2)cc1O [COMBRETASTATIN A4] | 410 | 190 | 90 | 0.7 |  |  |  |  |  |  | 
19 | O=[N+]([O-])c1cc(C(F)(F)F)cc([N+](=O)[O-])c1Oc1c(Cl)cc(Cl)cc1/C=N\OCc1ccccc1 | 1210 | 1120 | 1450 | 9.02 |  |  |  |  |  |  | 
20 | O=[N+]([O-])c1cc(C(F)(F)F)cc([N+](=O)[O-])c1Oc1ccc(Br)cc1/C=N\OCc1ccc(Cl)cc1Cl | 1340 | 1070 | 2060 | 7.06 |  |  |  |  |  |  | 
21 | O=[N+]([O-])c1cc(C(F)(F)F)cc([N+](=O)[O-])c1Oc1ccc(Cl)cc1/C=N\OCc1ccc(Cl)cc1Cl | 1140 | 1280 | 3440 | 7.54 |  |  |  |  |  |  | 
22 | O=[N+]([O-])c1cc(C(F)(F)F)cc([N+](=O)[O-])c1Oc1c(Cl)cc(Cl)cc1/C=N\OCc1ccccc1F | 800 | 820 | 1230 | 3.65 |  |  |  |  |  |  | 

From ChEMBL document CHEMBL2016460, “Synthesis, biological evaluation, and molecular docking studies of 2,6-dinitro-4-(trifluoromethyl)phenoxysalicylaldoxime derivatives as novel antitubulin agents” (Bioorg Med Chem, 2012)
